Data on 3 compounds can be found in ChEMBL document CHEMBL1275442, “Pharmacokinetics and tissue distribution of anidulafungin in rats” (Antimicrob Agents Chemother, 2008).

The structures appear in SMILES notation. Converted amounts (≈) assume the structure as drawn. *1 amine or outer side, *2 acyl side, *3 side chain or, on linkers, in order; H or OH if unused. Where a SMILES comes first, the peptide text is derived from it. Bridges are numbered along the chain shown (N, C = ends). [ ]: non-standard residue; d: D form. The star is where a group is joined. hTyr(3S-OH,4S-OH,3'-OSO3H) = N[C@H](C(=O)O)[C@H](O)[C@@H](O)c1ccc(O)c(OS(=O)(=O)O)c1; pTerphenylCO(4''-OnC5H11) = CCCCCOc1ccc(-c2ccc(-c3ccc(C(=O)*)cc3)cc2)cc1; Orn(4R-OH,5R-OH) = O=C([C@H](C[C@@H](O)[C@@H](O)N[*:3])N[*:1])[*:2]; hTyr(3S-OH,4S-OH) = N[C@H](C(=O)O)[C@H](O)[C@@H](O)c1ccc(O)cc1; Pro(3S-OH,4S-Me) = C[C@H]1CN[C@H](C(=O)O)[C@H]1O; X1 = CCCCCOc1ccc(-c2cc(-c3ccc(C(=O)*)cc3)no2)cc1; Gln(3R-OH) = NC(=O)C[C@@H](O)[C@H](N)C(=O)O; Hyp = O=C(O)[C@@H]1C[C@@H](O)CN1

Data set [1] in a line: Ratio of AUC in rat kidney to AUC in rat plasma at 1 mg/kg, iv. Also on record: dose 1 mg/kg, route intravenous. To be noted: kidney and plasma, read-out: Ratio AUC. It counts as ADME, organism-based.
A short description of data set [2]: Ratio of AUC in rat liver to AUC in rat plasma at 1 mg/kg, iv. In kind it is ADME, organism-based. Also on record: dose 1 mg/kg, route intravenous. Particulars: liver and plasma, read-out: Ratio AUC.
Data set [3] in a line: Ratio of AUC in rat lung to AUC in rat plasma at 1 mg/kg, iv. Particulars: lung and plasma, read-out: Ratio AUC. In kind it is ADME, organism-based. Also on record: dose 1 mg/kg, route intravenous.
Data set [4] has as its system Candida. The data set is described as follows: Antifungal activity against Candida sp. In kind it is functional.
Data set [5] in a line: Volume of distribution in F344 rat at 5 mg/kg, iv administered as single bolus dose. It counts as ADME, organism-based. Also on record: dose 5 mg/kg, route intravenous. Particulars: in vivo. An outline of the steps: (§1)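 F344 males, 10 to 11 weeks old and 223.6 to 243.8 g, got a single 5 mg/kg iv dose of [14C]anidulafungin over about 5 min. Plasma and tissues were collected predose and at 0.083 to 72 h, n = 3 per time point. Parent drug was quantified by HPLC-UV, with LLOQ/ULOQ of 20/5,120 ng/ml in plasma and 220/56,320 ng/g in tissue. Noncompartmental parameters came from a composite mean concentration-time profile.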

In data set [6] the test system is Aspergillus fumigatus. The experiment in a line: Antifungal activity against Aspergillus fumigatus. It counts as functional.
Data set [7] can be described thus: Total body clearance in F344 rat at 5 mg/kg, iv administered as single bolus dose. Also on record: dose 5 mg/kg, route intravenous. It counts as ADME, organism-based. To be noted: in vivo. In outline:
as §1

Data set [8] relates to Aspergillus flavus. The experiment in a line: Antifungal activity against Aspergillus flavus. In kind it is functional.
A short description of data set [9]: Ratio of AUC (0 to infinity) in F344 rat kidney to AUC (0 to infinity) in F344 rat plasma at 5 mg/kg, iv administered as single bolus dose. In kind it is ADME, organism-based. More on the design: dose 5 mg/kg, route intravenous. To be noted: kidney and plasma. In outline:
(§2)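 Male F344 rats, 10–11 weeks old, 223.6–243.8 g, given a single IV dose of [¹⁴C]-labelled drug over about 5 min. Tissue and plasma sampled predose and at 0.083–72 h, n = 3 per time point. Parent drug measured by HPLC-UV; tissue LLOQ 220 ng/g, plasma LLOQ 20 ng/ml. AUC0-∞ by noncompartmental analysis of the composite mean profile; ratio is tissue AUC over plasma AUC.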

A short description of data set [10]: Ratio of AUC (0 to infinity) in F344 rat lung to AUC (0 to infinity) in F344 rat plasma at 5 mg/kg, iv administered as single bolus dose. In kind it is ADME, organism-based. More on the design: dose 5 mg/kg, route intravenous. To be noted: lung and plasma. In outline:
as §2

Data set [11] can be described thus: Ratio of AUC (0 to infinity) in F344 rat liver to AUC (0 to infinity) in F344 rat plasma at 5 mg/kg, iv administered as single bolus dose. It counts as ADME, organism-based. Also on record: dose 5 mg/kg, route intravenous. To be noted: liver and plasma. An outline of the steps:
as §2

Regarding `CCCCCOc1ccc(-c2cc(-c3ccc(C(=O)N[C@H]4C[C@@H](O)[C@@H](O)NC(=O)[C@@H]5[C@@H](O)[C@@H](C)CN5C(=O)[C@H]([C@H](O)CC(N)=O)NC(=O)[C@H]([C@H](O)[C@@H](O)c5ccc(O)c(OS(=O)(=O)O)c5)NC(=O)[C@@H]5C[C@@H](O)CN5C(=O)[C@H]([C@@H](C)O)NC4=O)cc3)no2)cc1` [MICAFUNGIN] (X1-[Orn(4R-OH,5R-OH)]T[Hyp][hTyr(3S-OH,4S-OH,3'-OSO3H)][Gln(3R-OH)][Pro(3S-OH,4S-Me)]; lactam 1-C), the results for the Kp in [1], in data set [2] and in data set [3] were 3.2, 7.8 and 3.6, respectively.

On to `CCCCCOc1ccc(-c2ccc(-c3ccc(C(=O)N[C@H]4C[C@@H](O)[C@@H](O)NC(=O)[C@@H]5[C@@H](O)[C@@H](C)CN5C(=O)[C@H]([C@@H](C)O)NC(=O)[C@H]([C@H](O)[C@@H](O)c5ccc(O)cc5)NC(=O)[C@@H]5C[C@@H](O)CN5C(=O)[C@H]([C@@H](C)O)NC4=O)cc3)cc2)cc1` [ANIDULAFUNGIN] ({pTerphenylCO(4''-OnC5H11)}-[Orn(4R-OH,5R-OH)]T[Hyp][hTyr(3S-OH,4S-OH)]T[Pro(3S-OH,4S-Me)]; lactam 1-C), for which the MIC90 (as a rule, the lowest concentration that inhibits either 90% of growth or 90% of the strains tested, depending on the study) is 0.06 µg/mL (≈ 0.0526 µM) in [4], 0.03 µg/mL (≈ 0.0263 µM) in [6] and 0.08 µg/mL (≈ 0.0702 µM) in [8]. The Vd (usually a proportionality between amount in the body and measured concentration, not a real space) in [5] stood at 2.2 L/kg. For the same compound, the clearance (in general, a measure of how efficiently the substance is removed, as volume per time) in data set [7] stood at 1.4 mL/min/kg.

Take `CC[C@H](C)C[C@H](C)CCCCCCCCC(=O)N[C@H]1C[C@@H](O)[C@@H](NCCN)NC(=O)[C@@H]2[C@@H](O)CCN2C(=O)[C@H]([C@H](O)CCN)NC(=O)[C@H]([C@H](O)[C@@H](O)c2ccc(O)cc2)NC(=O)[C@@H]2C[C@@H](O)CN2C(=O)[C@H]([C@@H](C)O)NC1=O` [CASPOFUNGIN]: the Kp in data set [9] is 10.7; in [10], 10.4; in data set [11], 12.4.
